{"data": "Results gathered from unrelated publications", "KIT L576P": "Mast/stem cell growth factor receptor Kit (KIT, Homo sapiens, UniProt P10721, L576P)", "KIT V559D": "Mast/stem cell growth factor receptor Kit (KIT, Homo sapiens, UniProt P10721, V559D)", "KIT T670I/V559D": "Mast/stem cell growth factor receptor Kit (KIT, Homo sapiens, UniProt P10721, T670I/V559D)", "KIT D816V": "Mast/stem cell growth factor receptor Kit (KIT, Homo sapiens, UniProt P10721, D816V)", "KIT D816H": "Mast/stem cell growth factor receptor Kit (KIT, Homo sapiens, UniProt P10721, D816H)", "KIT": "Mast/stem cell growth factor receptor Kit (KIT, Homo sapiens, UniProt P10721)", "KIT V559D/V654A": "Mast/stem cell growth factor receptor Kit (KIT, Homo sapiens, UniProt P10721, V559D/V654A)", "KIT autoinhibited": "Mast/stem cell growth factor receptor Kit, autoinhibited (KIT, Homo sapiens, UniProt P10721)", "note": "Lines come from different studies, so protocols differ."}
{"Structure (SMILES)": "CCN1CCN(Cc2ccc(C(=O)Nc3ccc(C)c(Oc4ccc5c(c4)CC(=O)N5)c3)cc2C(F)(F)F)CC1", "target": "KIT L576P", "assay": "binding, competition with immobilised ligand", "setting": "1 µM", "remaining binding [%]": 2.9}
{"Structure (SMILES)": "O=S(=O)(NC1CCC(c2cc(F)ccc2F)(S(=O)(=O)c2ccc(Cl)cc2)CC1)C(F)(F)F (stereo not shown)", "target": "KIT L576P", "assay": "cell-free assay, competition with immobilised ligand", "setting": "1 µM", "remaining binding [%]": 100}
{"Structure (SMILES)": "C=CC(=O)N1CCC(C(=O)NCC(=O)N2CCN(c3nc(-c4cnc(N)nc4C(F)F)nc(N4CCOCC4)n3)CC2)CC1", "target": "KIT V559D", "assay": "binding, competition with immobilised ligand", "setting": "1 µM", "remaining binding [%]": 78}
{"Structure (SMILES)": "COc1cnc(Nc2cccc(S(N)(=O)=O)c2)nc1N1CCN(c2ccccc2)CC1", "target": "KIT T670I/V559D", "assay": "binding, competition with immobilised ligand", "setting": "1 µM", "remaining binding [%]": 97}
{"Structure (SMILES)": "O=C(NCCCN1CCOCC1)c1ccc(Nc2nccc(-c3cc4ccccc4s3)n2)cc1", "target": "KIT D816V", "assay": "binding, competition with immobilised ligand", "setting": "1 µM", "remaining binding [%]": 16}
{"Structure (SMILES)": "O=C(NCC1CCOCC1)c1n[nH]cc1NC(=O)c1c(F)cccc1F", "target": "KIT T670I/V559D", "assay": "binding, competition with immobilised ligand", "setting": "1 µM", "remaining binding [%]": 100}
{"Structure (SMILES)": "CN(c1nccc(-c2cnn3ncccc23)n1)C1CC1", "target": "KIT D816H", "assay": "binding", "setting": "1 µM", "remaining binding [%]": 83}
{"Structure (SMILES)": "COc1ccc2c(O[C@@H]3C[C@H]4C(=O)N[C@]5(C(=O)O)CC5/C=C\\CCCCC[C@H](NC(=O)OC5CCCC5)C(=O)N4C3)cc(-c3csc(NC(=O)C(C)C)n3)nc2c1C (stereo partly shown)", "target": "KIT", "assay": "cell-free assay, competition with immobilised ligand", "setting": "1 µM", "remaining binding [%]": 100}
{"Structure (SMILES)": "CNC(=O)[C@@H]1CC[C@@H](n2c(-c3ccc4cnccc4c3)nc3ccc(C(=O)NCc4cccc(C(N)=O)c4)cc32)C1", "target": "KIT D816H", "assay": "binding, competition with immobilised ligand", "setting": "1 µM", "remaining binding [%]": 100}
{"Structure (SMILES)": "O=C(c1ccc(Nc2ncc(Cl)c(-c3ccc(Cl)s3)n2)cc1)N1CCC(N2CCCC2)CC1", "target": "KIT V559D", "assay": "binding, competition with immobilised ligand", "setting": "1 µM", "remaining binding [%]": 0.05}
{"Structure (SMILES)": "C[C@@H](c1ccc(-n2cnc3c(N)ncnc32)cc1)N1CCc2nn(C)c(Cc3ccccc3)c2C1=O", "target": "KIT", "assay": "binding, competition with immobilised ligand", "setting": "0.1 µM", "remaining binding [%]": 38}
{"Structure (SMILES)": "Cc1cnc(Nc2ccc(C(=O)N3CCC(N4CCCC4)CC3)cc2)nc1-c1cc2ccccc2s1", "target": "KIT", "assay": "binding, competition with immobilised ligand", "setting": "1 µM", "remaining binding [%]": 4.5}
{"Structure (SMILES)": "O=C(Nc1c[nH]nc1C(=O)NC1CCNCC1)c1cc(F)cc(F)c1", "target": "KIT V559D/V654A", "assay": "binding, competition with immobilised ligand", "setting": "1 µM", "remaining binding [%]": 100}
{"Structure (SMILES)": "O=C(c1ccc(Nc2ncc(Cl)c(-c3cc4ccccc4s3)n2)cc1)N1CCC(N2CCCC2)CC1", "target": "KIT D816H", "assay": "binding, competition with immobilised ligand", "setting": "1 µM", "remaining binding [%]": 22}
{"Structure (SMILES)": "Nc1ncc2c(n1)-c1c([nH]c3ccc(C#CC4CC4)cc13)CCCC2", "target": "KIT D816H", "assay": "binding, competition with immobilised ligand", "setting": "1 µM", "remaining binding [%]": 89}
{"Structure (SMILES)": "C[C@H]1CCN(c2nccc(-c3cnn4ncccc34)n2)C1", "target": "KIT L576P", "assay": "binding", "setting": "1 µM", "remaining binding [%]": 67}
{"Structure (SMILES)": "O=C(NS(=O)(=O)c1ccc(NCC2CCOCC2)c([N+](=O)[O-])c1)c1ccc(N2CCN(Cc3ccc(C(F)(F)F)cc3-c3ccc(Cl)cc3)CC2)cc1Oc1cnc2[nH]ccc2c1", "target": "KIT autoinhibited", "assay": "cell-free assay, competition with immobilised ligand", "setting": "1 µM", "remaining binding [%]": 100}
{"Structure (SMILES)": "CN(CCCC(F)(F)F)c1nccc(-c2cnn3ncccc23)n1", "target": "KIT V559D", "assay": "binding", "setting": "1 µM", "remaining binding [%]": 100}
{"Structure (SMILES)": "CNC(=O)Nc1ccc2c(c1)CC[C@@]21OC(=O)N(CC(=O)N(Cc2ccc(F)cc2)[C@@H](C)C(F)(F)F)C1=O", "target": "KIT V559D", "assay": "cell-free assay, competition with immobilised ligand", "setting": "1 µM", "remaining binding [%]": 100}
{"Structure (SMILES)": "Cc1cnn2ncc(-c3ccnc(N(C)C)n3)c2c1", "target": "KIT V559D/V654A", "assay": "binding", "setting": "1 µM", "remaining binding [%]": 100}
{"Structure (SMILES)": "COc1cnc(Nc2cccc(S(N)(=O)=O)c2)nc1N1CCN(c2ccccc2)C(=O)C1", "target": "KIT V559D", "assay": "binding, competition with immobilised ligand", "setting": "1 µM", "remaining binding [%]": 98}
{"Structure (SMILES)": "O=C(c1ccc(Nc2nccc(-c3cc4ccccc4s3)n2)cc1)N1CCC(N2CCCC2)CC1", "target": "KIT V559D/V654A", "assay": "binding, competition with immobilised ligand", "setting": "1 µM", "remaining binding [%]": 63}
{"Structure (SMILES)": "N[C@@H]1CCN(c2nccc(-c3cnn4ncccc34)n2)C1", "target": "Mast/stem cell growth factor receptor Kit (KIT, Homo sapiens, UniProt P10721, A829P)", "assay": "binding", "setting": "1 µM", "remaining binding [%]": 100}
{"Structure (SMILES)": "COc1ccc2c(c1)O[C@H](c1ccc(OC)c(OC)c1)C[C@@H]2NC(=O)C1(c2ccc3c(c2)OC(F)(F)O3)CC1", "target": "KIT", "assay": "cell-free assay, competition with immobilised ligand", "setting": "1 µM", "remaining binding [%]": 100}
{"Structure (SMILES)": "CN(C)c1ncc(F)c(-c2cnn3ncccc23)n1", "target": "KIT D816V", "assay": "binding", "setting": "1 µM", "remaining binding [%]": 91}
{"Structure (SMILES)": "CC1=C(C#N)[C@@H](c2ccc3[nH]nc(C)c3c2)C(C#N)=C(c2ccc(Cl)cc2)N1", "target": "KIT D816H", "assay": "cell-free assay, competition with immobilised ligand", "setting": "1 µM", "remaining binding [%]": 84.3}
{"Structure (SMILES)": "c1cncc(-c2cccc(Nc3nccc(NC4CCCCC4)n3)c2)c1", "target": "KIT V559D", "assay": "binding, competition with immobilised ligand", "setting": "10 µM", "remaining binding [%]": 1.2}
{"Structure (SMILES)": "C[C@@H](c1cccc(C#N)c1)n1cc(Cl)cc(C(N)=O)c1=N", "target": "KIT V559D", "assay": "cell-free assay, competition with immobilised ligand", "setting": "1 µM", "remaining binding [%]": 93}
{"Structure (SMILES)": "F[C@@H]1CCN(c2nccc(-c3cnn4ncccc34)n2)C1", "target": "KIT V559D/V654A", "assay": "binding", "setting": "1 µM", "remaining binding [%]": 74}
{"Structure (SMILES)": "CN([C@@H]1CCc2c(CC(=O)O)c3ccccc3n2C1)S(=O)(=O)c1ccc(F)cc1", "target": "KIT T670I/V559D", "assay": "cell-free assay, competition with immobilised ligand", "setting": "1 µM", "remaining binding [%]": 100}
{"Structure (SMILES)": "O=C(NCCCN1CCOCC1)c1ccc(Nc2ncc(Cl)c(-c3ccc(Cl)s3)n2)cc1", "target": "KIT autoinhibited", "assay": "binding, competition with immobilised ligand", "setting": "1 µM", "remaining binding [%]": 31}
